GalR3 antag = antagonists of human GalR3; O60755; HEK293 GalR3-CNG cAMP membrane potential fluorescence; galR3 body fused to GalR1 C-terminus; inhibition, % at 3 µM; 360,000 compounds, 0.44% hits; AID 651719;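 active = inhibition above the screen-wide average plus 3 SD, cut at about 13% in these data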;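 also: forskolin and galanin both at EC90 stimulate the cells; cAMP rise reported by CNG channel membrane potential dye signal; 0% = forskolin plus galanin with DMSO and 100% = forskolin alone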
ARFGAP1 inh = inhibitors of rat ARFGAP1. Arfgap1-stimulated ARF1 GTP hydrolysis, GDP FP detection. inhibition, % at 16.5 µM. 360,000 compounds, 0.26% hits;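 active = inhibition above a per-plate limit, mean inhibition of low control wells plus 3 SD, cut at about 25% in these data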;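 also: 0% = DMSO wells with enzyme and 100% = wells lacking Arfgap1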
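material = rat Arfgap1 catalytic domain, aa 1-136 | also added = human ARF1(Δ1-17)-GTP substrate | compound dosing = one concentration, 16.5 µM, DMSO 1.26% | times = GTP hydrolysis reaction 2 h at 25 °C | measured by = FP, GDP Alexa 633 tracer displaced from anti-GDP antibody, 620/688 nm | evaluation = percent inhibition of Arfgap1-stimulated GTP hydrolysis | replication = single well per compound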
ASAP1 GAP inh = inhibitors of human ASAP1 ArfGAP activity; Q9ULH1; ASAP1-stimulated ARF1 GTP hydrolysis, GDP FP detection; inhibition, % at 16.5 µM; 360,000 compounds, 0.19% hits; AID 624377; in the data active = inhibition above about 25%;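 also: 0% = vehicle with enzyme and substrate and 100% = no enzyme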
Rin1-Abl PPI inh = human Rin1-Abl interaction inhibition. TR-FRET Rin1/Abl binding, biochemical. inhibition, % at 7.35 µM. 360,000 compounds, 0.4% hits; in the data active = inhibition above about 5%, passing the limit was not always enough
GalR3 conf = GalR3 (human) antagonism, confirmation; shares compounds with GalR3 antag; HEK293 GalR3 CNG cAMP biosensor, membrane potential fluorescence; galR3 fused to GalR1 carboxy tail; challenged with forskolin and galanin at EC90; inhibition, % at 3 µM; 1,600 compounds, 59% hits;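 active = inhibition above the primary screen's cutoff, the mean inhibition of all screened compounds plus 3 SD, cut at about 13% in these data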;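 also: 0% = forskolin plus galanin and 100% = forskolin alone with DMSO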
CNG parental = acts as nonspecific agonist in parental HEK-CNG cells; HEK293-CNG parental cells, cAMP membrane potential fluorescence; normalised: DMSO wells 0%, forskolin wells 100%; activation, % at 3 µM; 1,600 compounds, 10% hits; shares compounds with GalR3 antag; in the data active = activation above about 1.3%
Starred values were filed as active, the others as inactive; x = no result given; ! = not active in a repeat. Shown are actives, neighbours in structure and some others; about 1.2% of the full set was active somewhere.

SMILES | GalR3 antag | ARFGAP1 inh | ASAP1 GAP inh | Rin1-Abl PPI inh | GalR3 conf | CNG parental
O=C(Cc1ccc(NC(=O)C2CCCN(C(=O)c3ccccc3)C2)cc1)Nc1cccc(C(=O)N2CCCC2)c1 (stereo not given) | -4 | 2 | 13 | x | x | x
COc1ccc(-c2cnc3c(NC=O)cc(-c4ccccc4)cn23)cc1OC | 44* | 13 | 7 | -2 | 15* | 1
CCOC(=O)N1CCN(C(=O)C[C@H]2C[C@@]3(C(=O)OC)C(=C[C@H](COCc4ccccc4)O[C@@H]3C)N(CCC3=CCCCC3)C2=O)CC1 | -4 | -6 | 4 | x | x | x
COc1ccc(CCNc2c(C)c(C)nc3ncnn23)cc1 | 90* | 4 | -1 | -4 | 90* | 0
CCCCn1c(=O)[nH]c(=O)c2c1nc(Cn1ncc(Cl)c(Cl)c1=O)n2CCC | 23* | 14 | 0 | 1 | 20* | 0
COc1ccc(-c2cn(-c3ccccc3)c3[n+]2CCS3)cc1 | 16*! | 7 | 12 | 0 | 0 | 0
COc1ccc(N(CC(=O)Nc2ccccc2C)S(=O)(=O)c2c(C)[nH]c(=O)[nH]c2=O)cc1 | 14* | 5 | -1 | 0 | -6 | 0
COc1ccccc1CCn1cnc(-c2ccc(OC)c(OC)c2)c1CC(C)C | -7 | -2 | 2 | x | x | x
Cn1c(=O)c2c(nc(NCCCN3CCOCC3)n2Cc2ccc(Cl)cc2)n(C)c1=O | 14* | 6 | 3 | 4 | 15* | 0
Oc1ccc(Cl)cc1-c1cc(-c2ccccc2Cl)[nH]n1 | -5 | 3 | 10 | -3 | x | x
O=[N+]([O-])c1ccc(/C=N/Nc2ccnc3cc(Cl)ccc23)o1 | -9 | 3 | 5 | 1 | x | x
CC(C)Oc1ncnc2c1[nH]c1ccccc12 | 19* | 7 | 9 | -3 | 6 | 0
COC(=O)COc1cccc(NC(=O)c2cccc(C)c2)c1 | 20* | 8 | -5 | 0 | 57* | 0
CCOc1ccccc1NC(=O)c1ccc(NC(=O)c2ccco2)cc1 | x | 11 | 9 | 0 | 6 | -1
O=S1(=O)N[C@@H](Cc2ccccc2)COc2cc(NC3CC3)ccc21 | -5 | 0 | 9 | x | x | x
CCCCN1CC(COCc2ccccc2)Oc2cccc(NCc3cc(OC)c(OC)c(OC)c3)c2S1(=O)=O (stereo not given) | -2 | 1 | -7 | x | x | x
CCCCCCCn1c2c(c(=N)c3ccccc31)CCC2 | 42* | -1 | -8 | 1 | 58* | 7.3*
CN(C(=O)[C@H]1O[C@@H](n2cnc(C(N)=O)n2)[C@H](O)[C@@H]1O)c1ccccc1 | -7 | 16 | 8 | x | x | x
COc1cccc(-c2cnc3c(NC=O)cc(-c4cc(OC)c(OC)c(OC)c4)cn23)c1 | -1 | -4 | 20 | -8 | x | x
CC(=NNc1cc(C)c2cc(C)ccc2n1)c1ccccn1 | -9 | -4 | 4 | x | x | x
Cn1c(=O)c2c(nc(NCC3CCCO3)n2Cc2ccccc2)n(C)c1=O (stereo not given) | x | 6 | -17 | -4 | 5 | 0
Nc1nc2c(ncn2[C@@H]2O[C@H](C(=O)N[C@H](Cc3ccccc3)C(=O)NCc3ccc4c(c3)OCO4)[C@@H](O)[C@H]2O)c(=O)[nH]1 | -7 | -7 | -2 | x | x | x
CN(C)S(=O)(=O)c1cccc(CSCc2cccc(S(=O)(=O)N(C)C)c2)c1 | 78* | 11 | -4 | 3 | 87* | 0
Cc1ccccc1CCNC(=O)c1ccc(Cl)c(S(=O)(=O)N2CC(C)OC(C)C2)c1 (stereo not given) | 107* | -3 | 15 | -1 | 92* | 0
CCCCNC(=S)NNc1c(Cl)cc(Cl)cc1Cl | -2 | 7 | -2 | 0 | x | x
SMILES | GalR3 antag | ARFGAP1 inh | ASAP1 GAP inh | Rin1-Abl PPI inh | GalR3 conf | CNG parental
Oc1c(Br)cc(Br)cc1C=NCc1ccccc1 | x | -1 | -1 | 3 | 2 | 1
Cc1cc(S(=O)(=O)c2ccc(Cl)cc2)nc(S(=O)(=O)c2ccc(Cl)cc2)c1C#N | 16* | 2 | 12 | 1 | 11 | 0
Cc1cc(F)ccc1N1CCC(N2CCN(C(C)C)C(CCO)C2)CC1 (stereo not given) | 18* | 12 | 3 | 2 | 1 | 1
COc1ccc(-c2nc3ccccc3n2Cc2ccccc2)cc1 | -3 | 6 | 12 | 5 | x | x
O=C(O)c1ccc(NC(=S)NC(=O)c2ccc(-c3ccc(Br)cc3)o2)cc1 | 13* | -9 | 8 | -2 | -19 | 1.7*
C=CCc1ccccc1OCC(O)CN1CCN(c2ccccc2F)CC1 (stereo not given) | 1 | 7 | 7 | 1 | x | x
COc1cc(/C=N/n2cnnc2)ccc1OCc1ccccc1 | 12 | 4 | 2 | -4 | x | x
COc1ccc(C2=NN(C(=O)c3cccs3)C(O)(C(F)(F)F)C2)cc1 (stereo not given) | 88* | 10 | 8 | 0 | 94* | 1
O=C(OCN1C(=O)c2ccccc2C1=O)c1cc(S(=O)(=O)N2CCOCC2)ccc1F | 13* | 4 | 8 | -1 | 24* | 0
COC(=O)c1cc2c(c3c4cc(OC)ccc4n(S(=O)(=O)c4cccc(C)c4)c13)C(=O)N(Cc1ccc(C(F)(F)F)cc1)C2 | -4 | 2 | -9 | x | x | x
COC(=O)CSc1nnc2n1C(C)(C)Cc1ccccc1-2 | -1 | 5 | 6 | -4 | x | x
CCCOc1ncnc2c1[nH]c1ccccc12 | -3 | 13 | -10 | -3 | x | x
CN1OC[C@@H]2CN(C(=S)Nc3cc(C(F)(F)F)cc(C(F)(F)F)c3)[C@H](c3ccccc3Br)C[C@@H]21 | -8 | 10 | 12 | x | x | x
O=C(NC1CCCc2c1cnn2-c1ccccc1F)c1ccncc1 (stereo not given) | 32* | 0 | -23 | -3 | 75* | 0
CCC(=O)OCCNc1cc(Sc2nc3ccccc3[nH]2)c2nonc2c1[N+](=O)[O-] | 35* | 6 | 2 | -8 | 32* | 0
O=C(/C=C(\Nc1ccc(Br)c(F)c1)c1ccccc1)c1ccccc1 | -7 | -13 | 5 | x | x | x
COc1cc2c(cc1OC)-c1cc(NC3CCCCCCC3)nc(=O)n1CC2 | 47* | 3 | -19 | -4 | 57* | 1.4*
CC1(C)OC2C(O1)[C@@H](CO)O[C@H]2n1cnc2c(N)ncnc21 (stereo not given in full) | 0 | 4 | -7 | 2 | x | x
O=C(CCC1CCCC1)N=C1SC2CS(=O)(=O)CC2N1c1ccccc1F (stereo not given) | -5 | -4 | 4 | 1 | x | x
CC1(C)CC(=O)C=C(c2ccccc2-c2ccc3c(c2)OCO3)C1=O | -6 | 8 | -12 | x | x | x
CCc1ccc(OC)c(S(=O)(=O)Nc2ccc(Cc3ccncc3)cc2)c1 | 46* | 1 | 2 | 1 | 8 | 0
Cc1ccc(C2(c3ccc(C)cc3)CC2C(=O)Nc2ccc([N+](=O)[O-])cc2O)cc1 (stereo not given) | 61* | -6 | 3 | 1 | 22* | -2

Compound activity: PubChem BioAssay, The Scripps Research Institute Molecular Screening Center
